# Tests used:
# Cavia porcellus [1] = experiment: Evaluation of bronchodilator activity at dose 60 mg/kg perorally 1 hr prior to histamine aerosol exposure.; assay type: functional; conditions: route oral
# Procedure, shortened: (§1)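 Guinea pigs received drug po, dissolved in 1 N HCl or suspended in vehicle, 1 h before challenge. The challenge was 0.4% aqueous histamine nebulized at 6 psi into a closed chamber. Respiratory status was scored 0–4 (4 = unconsciousness). Percent protection compares the total score of 8 treated animals with a control group of 8 (control = 0, complete protection = 100), giving a single value.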
# Cavia porcellus [2] = experiment: Respiratory status of guinea pigs exposed to histamine aerosol expressed as percent protection at a dose of 10 mg/kg (po); assay type: functional; procedure, shortened: as §1
# Cavia porcellus [3] = experiment: Respiratory status of guinea pigs exposed to histamine aerosol expressed as percent protection 8 hr at a dose of 60 mg/kg (po)
# Cavia porcellus [4] = experiment: Respiratory status of guinea pigs exposed to histamine aerosol expressed as percent protection 2 hr at a dose of 60 mg/kg (po)
# Cavia porcellus [5] = experiment: Respiratory status of guinea pigs exposed to histamine aerosol expressed as percent protection at a dose of 60 mg/kg (po); assay type: functional; procedure, shortened: as §1
# Rattus norvegicus [6] = experiment: Evaluation of antiulcer activity( percent decrease in total number of lesions in cold-restraint, stressed rats) at intraperitoneal dose at 100 mg/kg; Inactive; assay type: functional
# Procedure, shortened: (§2)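 Nonfasted female Sprague–Dawley rats (90–120 g) were immobilized supine and held at 12 °C for 3 h to induce gastric ulceration. Drug was suspended in saline with 10 g/L carboxymethylcellulose and 1 g/L Tween 80 and given po or ip 3 h before stress. Rats were then killed and stomachs removed. Readout: percent decrease in total lesion number versus controls. Active: p ≤ 0.05.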
# Cavia porcellus [7] = experiment: Respiratory status of guinea pigs exposed to histamine aerosol expressed as percent protection 4 hr at a dose of 60 mg/kg (po)
# Cavia porcellus [8] = experiment: Respiratory status of guinea pigs exposed to histamine aerosol expressed as percent protection at a dose of 30 mg/kg (po); assay type: functional; procedure, shortened: as §1
# Cavia porcellus [9] = experiment: Respiratory status of guinea pigs exposed to histamine aerosol expressed as percent protection at a dose of 3 mg/kg (po); assay type: functional; procedure, shortened: as §1
# Rattus norvegicus [10] = experiment: Evaluation of antiulcer activity (% decrease in total number of lesions in cold-restraint, stressed rats) at peroral dose 10 mg/kg.; assay type: functional; conditions: route oral; procedure, shortened: as §2
# Rattus norvegicus [11] = experiment: Evaluation of antiulcer activity( percent decrease in total number of lesions in cold-restraint, stressed rats) at intraperitoneal dose at 32 mg/kg; Inactive; assay type: functional; procedure, shortened: as §2
# Rattus norvegicus [12] = experiment: Evaluation of antiulcer activity( percent decrease in total number of lesions in cold-restraint, stressed rats) at intraperitoneal dose at 100 mg/kg; Active; assay type: functional; procedure, shortened: as §2
# Cavia porcellus [13] = experiment: Respiratory status of guinea pigs exposed to histamine aerosol expressed as percent protection 4 hr at a dose of 60 mg/kg (po); assay type: functional
# Procedure, shortened: (§3)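 Duration study in guinea pigs: 60 mg/kg po given 2, 4 or 8 h before exposure to aerosol from 0.4% aqueous histamine nebulized at 6 psi in a closed chamber. Respiratory distress was scored 0–4. Percent protection compares the total score of 8 treated animals with 8 controls (control = 0, complete protection = 100).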
# Rattus norvegicus [14] = experiment: Evaluation of antiulcer activity (percent decrease in total number of lesions in cold-restraint, stressed rats) at peroral dose 10 mg/kg; Active; assay type: functional; conditions: route oral; procedure, shortened: as §2
# Cavia porcellus [15] = experiment: Respiratory status of guinea pigs exposed to histamine aerosol expressed as percent protection 2 hr at a dose of 60 mg/kg (po); assay type: functional; procedure, shortened: as §3
# Cavia porcellus [16] = experiment: Respiratory status of guinea pigs exposed to histamine aerosol expressed as percent protection 8 hr at a dose of 60 mg/kg (po); assay type: functional; procedure, shortened: as §3
# Rattus norvegicus [17] = experiment: Evaluation of antiulcer activity (percent decrease in total number of lesions in cold-restraint, stressed rats) at peroral dose 10 mg/kg; Inactive; conditions: route oral
# Rattus norvegicus [18] = experiment: Evaluation of antiulcer activity (percent decrease in total number of lesions in cold-restraint, stressed rats) at intraperitoneal dose at 100 mg/kg; Inactive; assay type: functional; procedure, shortened: as §2
# Rattus norvegicus [19] = experiment: Evaluation of antiulcer activity (percent decrease in total number of lesions in cold-restraint, stressed rats) at intraperitoneal dose at 100 mg/kg; Active; assay type: functional; procedure, shortened: as §2
# Cavia porcellus [20] = experiment: Evaluation of bronchodilator activity at dose 60 mg/kg perorally 1 hr prior to histamine aerosol exposure; 20-30; assay type: functional; conditions: route oral
# Procedure, shortened: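 Guinea pigs got 60 mg/kg po, either dissolved in 1 N HCl or suspended in vehicle; controls got vehicle. After 1 h each was challenged with histamine aerosol: 0.4% aqueous histamine nebulized at 6 psi into a closed chamber. Respiration was scored 0–4, with 4 being unconsciousness. Percent protection came from comparing the total score of eight treated animals with a control group of eight, giving a single value.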
Structure (SMILES),Protection (Cavia porcellus [1]),Decrease (Rattus norvegicus [6]),Decrease (Rattus norvegicus [10]),other results
Oc1ncncc1Oc1ccccc1Cl,13%,–,–,–
Oc1ncc(Oc2ccc(Cl)cc2)cn1,92%,0%,7%,Protection (Cavia porcellus [2]): 37%; Protection (Cavia porcellus [3]): 88%; Protection (Cavia porcellus [4]): 94%; Protection (Cavia porcellus [5]): 92%; Protection (Cavia porcellus [7]): 94%; Protection (Cavia porcellus [8]): 71%; Protection (Cavia porcellus [9]): 22%
Oc1ncncc1Oc1cccc(Cl)c1,13%,–,–,Decrease (Rattus norvegicus [11]): 18%
COc1ccc(Oc2cncnc2O)cc1,26%,–,0%,–
Cc1cc(C)cc(Oc2cnc(O)nc2)c1,38%,–,50%,Decrease (Rattus norvegicus [12]): 53%
Cc1ccc(Oc2cnc(O)nc2)cc1,86%,0%,–,Protection (Cavia porcellus [2]): 18%; Protection (Cavia porcellus [13]): 8%; Decrease (Rattus norvegicus [14]): 57%; Protection (Cavia porcellus [5]): 86%; Protection (Cavia porcellus [8]): 81%; Protection (Cavia porcellus [9]): 2%; Protection (Cavia porcellus [15]): 86%; Protection (Cavia porcellus [16]): 10%
Oc1ncc(Oc2ccc(Cl)cc2Cl)cn1,47%,19%,22%,–
Cc1ccc(Oc2cnc(O)nc2)cc1C,14%,53%,54%,–
Cc1cccc(Oc2cnc(O)nc2O)c1,7%,–,0%,Decrease (Rattus norvegicus [12]): 67%
CSc1ccc(Oc2cnc(O)nc2)cc1,55%,0%,0%,–
Oc1ncc(Oc2ccccc2)cn1,28%,–,–,Decrease (Rattus norvegicus [12]): 81%; Decrease (Rattus norvegicus [14]): 37%
Cc1ccccc1Oc1cnc(O)nc1,6%,25%,0%,–
COc1ccc(Oc2cnc(O)nc2)cc1,45%,0%,0%,–
CCc1ccc(Oc2cnc(O)nc2)cc1,98%,27%,0%,–
CCc1cccc(Oc2cnc(O)nc2)c1,3%,–,28%,Decrease (Rattus norvegicus [12]): 53%
Cc1cc(Oc2cnc(O)nc2)ccc1Cl,6%,14%,0%,–
Oc1ncncc1Oc1ccccc1,23%,–,0%,–
Cc1cccc(Oc2cncnc2O)c1,28%,–,0%,–
Oc1ncc(Oc2ccc(Br)cc2)cn1,90%,0%,0%,–
Oc1ncc(Oc2cccc(Cl)c2)cn1,22%,0%,22%,–

Structure (SMILES),Protection (Cavia porcellus [1]),Decrease (Rattus norvegicus [6]),Decrease (Rattus norvegicus [10]),other results
COc1cccc(Oc2cncnc2O)c1,7%,–,0%,–
Oc1ncc(Sc2ccc(Cl)cc2)cn1,63%,–,–,–
Oc1ncc(Oc2ccccc2)c(O)n1,25%,–,22%,–
Oc1ncncc1Oc1ccc(Cl)c(Cl)c1,45%,–,–,–
Oc1ncc(Sc2ccccc2)cn1,23%,47%,45%,–
Cc1ccc(Oc2cnc(O)nc2)c(C)c1,–,0%,–,Decrease (Rattus norvegicus [17]): 6%
Oc1ncc(Oc2ccc(Cl)cc2)c(O)n1,50%,–,35%,–
Cc1ccc(Oc2cnc(O)nc2O)cc1,35%,–,0%,–
Oc1ncc(Oc2cccc(C(F)(F)F)c2)cn1,26%,–,39%,–
CC(C)c1ccc(Oc2cnc(O)nc2)cc1,0%,9%,0%,–
Oc1ncncc1Oc1ccc(F)cc1,80%,–,28%,–
Oc1ncc(Oc2ccc(F)cc2)cn1,66%,0%,0%,–
COc1cccc(Oc2cnc(O)nc2)c1,3%,–,55%,Decrease (Rattus norvegicus [12]): 82%
C[S+]([O-])c1ccc(Oc2cnc(O)nc2)cc1 (configuration not stated),10%,0%,50%,–
Oc1ncncc1Oc1ccc(Cl)cc1,92%,–,–,Decrease (Rattus norvegicus [18]): 0%
Cc1ccc(Oc2cncnc2O)cc1,92%,–,27%,–
Cc1cccc(Sc2cnc(O)nc2)c1,–,–,–,Decrease (Rattus norvegicus [19]): 78%; Decrease (Rattus norvegicus [17]): 0%
Cc1ccc(Sc2cnc(O)nc2)cc1,26%,–,18%,Decrease (Rattus norvegicus [12]): 64%
Cn1c(=O)c2nc[nH]c2n(C)c1=O.O [THEOPHYLLINE],–,–,–,Protection (Cavia porcellus [20]): 20%
Cc1cccc(Oc2cnc(=O)[nH]c2)c1 [TOLIMIDONE],3%,–,–,Decrease (Rattus norvegicus [12]): 70%; Decrease (Rattus norvegicus [14]): 38%

# From ChEMBL document CHEMBL1121507, “Bronchodilator and antiulcer phenoxypyrimidinones” (1980)
